Bioassay records as filed in PubChem BioAssay.
CRFBP-R2 agonist – agonists of CRF-BP/CRF-R2 complex, primary screen, cell-based, HEK293, calcium dye fluorescence, uHTS; CRF-binding protein / CRF receptor 2 complex (human); AID 588473, 2011; 0.46% of 350,000 active; calcium dye fluorescence (FLIPR); percent of saturating CRF peptide response; activation, % at 13.2 µM;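 active = activation of at least 50%, plus an integration ratio under a set limit after plate pattern correction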;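 also: plate controls were neutral control wells without compound for no effect and CRF at EC100 for full effect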
ANO1 block – TMEM16A chloride channel inhibitors, primary screen, cell-based, HTS | HEK293 TMEM16A/YFP iodide influx fluorescence, ionomycin | normalized B-score (activity score, 25-100; higher = stronger inhibition) at 10 µM | 1.2% of 310,000 active | AID 588511, 2011;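 active = ratio plate-corrected score three or more library SD toward inhibition, starting fluorescence score within five deviations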;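 also: score derived from kinetic fluorescence span divided by baseline fluorescence per well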
CRFBP-R2 block – antagonists of CRF-BP/CRF-R2 complex, primary screen, cell-based, HEK293, calcium dye fluorescence, uHTS; 0.59% of 350,000 active; inhibition, % at 11.8 µM; CRF-induced calcium fluorescence;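 active = inhibition of the ligand-induced calcium signal above about 50% at the single tested concentration, limit read from the data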
TAAR1 antag – human TAAR1 antagonists, primary screen, Fluo-8 calcium fluorescence, CHO RD-HGA16 cells; antagonist; 1.5% of 360,000 active; inhibition, % at 3 µM; Trace amine-associated receptor 1 (Homo sapiens), Q96RJ0; AID 624466, 2012;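 active = inhibition above a per-plate cutoff, the mean inhibition of test compounds on that plate plus 3 SD, cut at about 49% in these data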;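 also: 0% = DMSO plus EC80 beta-PEA response and 100% = DMSO alone without agonist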
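Test system – hTAAR1-expressing CHO RD-HGA16 cells, Gα16-coupled · Also added – β-PEA at EC80 concentration, post-compound challenge · Compound – 3 µM, single point · Incubation – dye loading 75 min at 37 °C, then 30 min room temperature · Measured by – Fluo-8 intracellular calcium dye fluorescence, real-time kinetic reads · Benchmarks – vehicle and agonist controls · Replicates – singlicate, one well per test compound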
ANO1 activ – TMEM16A chloride channel activators or potentiators, primary screen, cell-based, HTS; 0.3% of 340,000 active; HEK293 TMEM16A/YFP-H148Q/I152L, iodide quench fluorescence; stronger effect = lower value; AID 623877, 2012; B-score at 10 µM; Anoctamin-1 (Mus musculus), Q8BHY3;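 active = fluorescence-ratio B-score plate-corrected deviation score at least 3 library SD below zero, with starting fluorescence score within 5 deviations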;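 also: channel opened by trigger with iodide after compound preincubation; score built on the fluorescence ratio of max minus min over baseline; more negative score means more quench and so TMEM16A activation or potentiation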
TAAR1 ag – human TAAR1 agonists, primary screen, Fluo-8 calcium fluorescence, CHO RD-HGA16 cells. vehicle wells 0%, saturating PEA agonist 100%. activation, % at 3 µM. 0.99% of 360,000 active. AID 624467, 2012;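 active = activation above the mean activation of all test compounds in the run plus 3 SD, cut at about 38% in these data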
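System: CHO-derived RD-HGA16 cells with stable Gα16 and human TAAR1. Times: 17-24 h plating, Fluo-8 75 min 37 °C, 30 min RT. Measured by: calcium-sensitive Fluo-8 signal, excitation 470-495, emission 515-575 nm. Read-out basis: % activation relative to PEA EC100 response. Control set: DMSO and PEA EC100. Repeats: no replicates (n 1).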
Starred values were filed as active, the others as inactive; i = inactive; · = no result given. Compounds with a hit are over-represented: about 3.9% of the library has one in this group of screens.

SMILES	CRFBP-R2 agonist	ANO1 block	CRFBP-R2 block	TAAR1 antag	ANO1 activ	TAAR1 ag
O=c1c2ccccc2sn1-c1cccc(Cl)c1	14.9	·	21.2	21.8	·	38.5*
COc1ccc(OC)c(C(=O)c2ccc(C(=O)Nc3ccc(NC(C)=O)cc3)cc2)c1	0.6	i	14.3	-13.7	i	3.9
COC(=O)C1=C(C)N(Cc2ccccc2)C(=NCC(C)C)N[C@H]1c1cccc(F)c1	5.0	·	-13.0	40.2	i	44.4*
Cc1nnc2n(Cc3ccccc3)c(=O)c3c4c(sc3n12)COC(C)(C)C4	-2.2	i	87.2*	-25.4	i	17.1
O=C(NCc1ccccc1)C(c1cccs1)N(Cc1cccs1)C(=O)c1cnccn1 (configuration not stated)	-0.3	i	-20.2	49.6*	i	17.4
CCn1cc(C2=NOC(C(=O)Nc3ccccc3C(=O)OC)C2)c(C)n1 (configuration not stated)	-5.3	i	51.6*	·	i	·
COc1ccccc1C=NN=C(NN=Cc1ccccc1OC)NN=Cc1ccccc1OC	-3.3	·	-7.9	52.3*	i	16.4
CCN(C(=O)Cn1cnc2cc([N+](=O)[O-])ccc2c1=O)C1CCS(=O)(=O)C1 (configuration not stated)	-0.9	i	1.4	4.1	i	1.4
CC1(C)Cc2c(sc3nc(=S)[nH]c(N)c23)CO1	·	i	·	·	·	·
C(=C\c1sc(Nc2ccccc2)n[n+]1-c1ccccc1)/c1ccccc1	-0.2	·	-1.6	-8.2	-8.89*	19.1
C[C@H](NC(=O)C1CCN(S(=O)(=O)c2ccccc2)CC1)C(=O)NCc1cccnc1	0.9	·	-0.7	-21.4	·	2.4
COc1ccc(C)cc1S(=O)(=O)N1CCN(S(=O)(=O)c2cc(C)ccc2OC)CC1	-6.0	i	54.1*	-10.9	i	2.9
COc1ccc(C2=C/C(=C/c3cccnc3)C(=O)O2)cc1OC	144.0*	i	-103.5	-0.8	i	7.5
CCOC(=O)C1=C(CSc2nc3ccccc3s2)NC(=O)NC1c1cc(C)ccc1C (configuration not stated)	2.0	i	-5.2	1.1	i	-1.5
C=CC[C@@H](CC(=O)N(CCO)Cc1ccccc1)C(=O)NC[C@@H](OC(=O)[C@@H](CC=C)Cc1ccc(F)cc1)c1ccccc1	1.2	·	4.8	68.5*	i	13.1
CC(=O)NC1=NN(C(C)=O)C(C)(c2ccc(Br)cc2)S1 (configuration not stated)	3.7	i	-14.0	2.4	i	9.0
COc1ccc(N2CCCn3c2nc2c3c(=O)n(CCc3ccccc3)c(=O)n2C)cc1	-2.7	i	3.2	11.6	-5.02*	4.2
CC(C)(C)C(=O)Nc1cc2c3c(c1)CCN3C(=O)CC2	1.7	i	-4.2	-11.2	i	0.8
CC(CCCN1CCCC1)Nc1ccnc2cc(Cl)ccc12 (configuration not stated)	-0.6	·	4.0	-1.5	i	-0.4
O=c1ccsn1Cc1ccccc1	2.7	i	27.2	36.7	i	43.6*
COC(=O)CCCn1c(C)cc(C(=O)CCl)c1C	1.2	i	20.9	11.9	i	0.0
CCOC(=O)C1=CCN(S(=O)(=O)c2ccc(Cl)cc2)C1c1cccc(C)c1 (configuration not stated)	·	·	·	12.2	·	2.8
COc1ccc(-c2nn(-c3ccccc3)cc2C(=O)N/N=C/c2ccc([N+](=O)[O-])o2)cc1	1.3	i	-18.6	20.7	-6.87*	-0.5
